For series [1], the system named is Neutrophil. As to the kind of experiment: Immunomodulatory activity in polymorphoneutrophils assessed as inhibition of fMLP-induced cellular chemotaxis at 2.5 to 25 ug/mL after 1 hr using hematoxylin staining by light microscopy. Format: functional. The gist of the method: (§1)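 PMN chemotaxis was measured in a modified Boyden chamber. fMLP (10^-8 M) was placed in the lower well, separated by a cellulose filter (2 µm pores). 5 × 10^4 cells in HBSS with Ca/Mg went in the upper well, with compounds at 2.5, 5 or 25 µg/mL, in duplicate. The DMSO:HBSS (1:1) buffer served as control. After 60 min at 37 °C in CO2, cells in the filter were hematoxylin-stained and migration distance was measured in five random fields.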

For series [2], the system named is PBMC. Nature of the series: Immunomodulatory activity in human PBMC assessed as inhibition of phytohemagglutinin-stimulated IFN-gamma release after 18 hrs by ELISA. It is filed as functional, cell-based. The gist of the method:
(§2)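 Donor PBMCs were Ficoll-isolated and cultured in RPMI-1640 with 10% AB human serum, at 10^5 cells/well, with or without PHA 1.25 µg/mL. Compounds were tested at 16, 4, 1 and 0.5 µg/mL for 18 h at 37 °C in 5% CO2. Supernatants were cleared by 1000g centrifugation at 4 °C. IL-2, IL-4 and IFN-γ were measured by ELISA kit.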

The nature of series [3]: Cytotoxicity against polymorphoneutrophils at 3.1 to 50 ug/mL. It is filed as cell-based. The settings on record: neutrophil.
A short description of series [4]: Cytotoxicity against MNC at 3.1 to 50 ug/mL.
Series [5] is described as follows: Immunomodulatory activity in MNC assessed as suppression of phagocytosis activity after 30 mins by luminol-enhanced chemiluminescence assay. Format: functional. The gist of the method: (§3)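 Luminol-enhanced chemiluminescence was run on neutrophils (1 × 10^7) or monocytes (1 × 10^6) in HBSS with Ca/Mg. Cells were preincubated 30 min with compound (3.1–50 µg/mL), then zymosan (20 mg/mL stock) and luminol (7 × 10^-5 M stock) were added, to 0.2 mL final. HBSS alone served as control. Fifty luminometer scans were taken at 30 s intervals, with readings expressed relative to untreated control.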

Series [6] can be described thus: Cytotoxicity against MDBK cells at 50 ug/mL after 72 hrs by MTT assay. Format: cell-based, Bos taurus. The settings on record: cattle. The gist of the method:
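MDBK adherent cells at 2 × 10^5 cells/mL were exposed to serial compound dilutions (0.195–50 µg/mL), with viability examined after 72 h. MTT (2 mg/mL) was added for 2–3 h at 37 °C. Cells were washed with PBS and the formazan dissolved in DMSO, with 15 min agitation at 37 °C. Absorbance was read at 540 nm, and viability was taken as the OD ratio to control.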

Series [7] concerns PBMC. As to the kind of experiment: Immunomodulatory activity in human PBMC assessed as phytohemagglutinin-stimulated IFN-gamma release at 0.5 to 16 ug/mL after 18 hrs by ELISA. It is filed as functional. The gist of the method:
as §2

The test system of series [8] is PBMC. As to the kind of experiment: Immunomodulatory activity in human PBMC assessed as inhibition of phytohemagglutinin-stimulated IL4 release at 1 ug/mL after 18 hrs. Format: functional. The gist of the method:
as §2

Series [9] concerns PBMC. Nature of the series: Immunomodulatory activity in human PBMC assessed as phytohemagglutinin-stimulated IL2 release at 0.5 to 16 ug/mL after 18 hrs by ELISA. Format: functional. The gist of the method: as §2
For series [10], the system named is PBMC. Nature of the series: cells. The note with it: Homo sapiens.
Series [11] in a line: Immunomodulatory activity in MNC assessed as suppression of phagocytosis activity at 3.1 ug/mL after 30 mins by luminol-enhanced chemiluminescence assay.
Series [12] deals with Neutrophil. As to the kind of experiment: Immunomodulatory activity in polymorphoneutrophils assessed as suppression of phagocytosis activity at 3.1 ug/mL after 30 mins by luminol-enhanced chemiluminescence assay.
For series [13], the system named is Neutrophil. Nature of the series: Immunomodulatory activity in polymorphoneutrophils assessed as suppression of phagocytosis activity 30 mins by luminol-enhanced chemiluminescence assay. Format: functional, cell-based. The method, boiled down: as §3
For series [14], the system named is PBMC. As to the kind of experiment: Immunomodulatory activity in human PBMC assessed as inhibition of phytohemagglutinin-stimulated IFN-gamma release at 0.5 ug/mL after 18 hrs by ELISA. It is filed as functional. The method, boiled down: as §2
Series [15] has as its system PBMC. As to the kind of experiment: Immunomodulatory activity in human PBMC assessed as inhibition of phytohemagglutinin-stimulated IL2 release at 0.5 ug/mL after 18 hrs by ELISA. Format: functional. The gist of the method: as §2
The subject of series [16] is PBMC. Nature of the series: Immunomodulatory activity in human PBMC assessed as phytohemagglutinin-stimulated IL4 release at 0.5 to 16 ug/mL after 18 hrs by ELISA. Format: functional. The method, boiled down: as §2
In series [17] the test system is PBMC. Nature of the series: Immunomodulatory activity in human PBMC assessed as inhibition of phytohemagglutinin-induced T-cell proliferation at 12.5 ug/mL after 72 hrs by [3H]thymidine incorporation assay. Format: functional. The gist of the method: (§4)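 PBMCs were isolated from heparinized venous blood of a healthy adult donor by Ficoll–Hypaque gradient. Cells at 5 × 10^5 cells/mL were stimulated with PHA 5 µg/mL, with compounds at 3.1–100 µg/mL final, in triplicate. Incubation was 72 h at 37 °C in 5% CO2, then a 0.5 µCi/well [3H]thymidine pulse for 18 h further. Incorporation was counted by liquid scintillation as mean CPM.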

Series [18] relates to PBMC. As to the kind of experiment: Immunomodulatory activity in human PBMC assessed as inhibition of phytohemagglutinin-stimulated IL2 release after 18 hrs by ELISA. Format: functional, cell-based. The method, boiled down: as §2
The subject of series [19] is PBMC. As to the kind of experiment: Immunomodulatory activity in human PBMC assessed as inhibition of phytohemagglutinin-stimulated IL4 release after 18 hrs by ELISA. It is filed as functional, cell-based. The gist of the method: as §2
Series [20] can be described thus: Immunomodulatory activity in MNC assessed as stimulation of reactive oxygen species release at 3.1 ug/mL after 30 mins by luminol-enhanced chemiluminescence assay. Format: functional. The gist of the method: as §3
A short description of series [21]: Immunomodulatory activity in MNC assessed as inhibition of reactive oxygen species release at 25 ug/mL after 30 mins by luminol-enhanced chemiluminescence assay. It is filed as functional. The arrangement: scale not given: the % may be the effect or the level left. The method, boiled down: as §3
Series [22] can be described thus: Immunomodulatory activity in MNC assessed as inhibition of reactive oxygen species release at 50 ug/mL after 30 mins by luminol-enhanced chemiluminescence assay. Format: functional. More on the design: scale not given: the % may be the effect or the level left. The method, boiled down: as §3
The test system of series [23] is PBMC. Nature of the series: Immunomodulatory activity in human PBMC assessed as inhibition of phytohemagglutinin-induced T-cell proliferation at 6.125 ug/mL after 72 hrs by [3H]thymidine incorporation assay. Format: functional. The method, boiled down:
as §4

Series [24] has as its system PBMC. As to the kind of experiment: Immunomodulatory activity in human PBMC assessed as inhibition of phytohemagglutinin-induced T-cell proliferation at 3.1 ug/mL after 72 hrs by [3H]thymidine incorporation assay. Format: functional. The gist of the method:
as §4

Series [25] concerns Neutrophil. Nature of the series: Immunomodulatory activity in polymorphoneutrophils assessed as inhibition of fMLP-induced cellular chemotaxis at 5 ug/mL pre-incubated 1 hr before fMLP challenge measured after 1 hr using hematoxylin staining by light microscopy. Format: functional. The gist of the method: as §1
For series [26], the system named is Neutrophil. As to the kind of experiment: Immunomodulatory activity in polymorphoneutrophils assessed as inhibition of fMLP-induced cellular chemotaxis at 25 ug/mL after 1 hr using hematoxylin staining by light microscopy. Format: functional. The method, boiled down: as §1
Series [27] deals with Neutrophil. Nature of the series: Immunomodulatory activity in polymorphoneutrophils assessed as inhibition of fMLP-induced cellular chemotaxis at 2.5 ug/mL pre-incubated 1 hr before fMLP challenge measured after 1 hr using hematoxylin staining by light microscopy. It is filed as functional. The method, boiled down: as §1

≈ marks a conversion by molar mass, not a printed value.

`CC(C)=CCc1c(O)c(CC=C(C)C)c2oc3c(O)cc(O)cc3c(=O)c2c1O` [STAUDTIIXANTHONE A]: the “inhibition (INH)” value with Neutrophil [1] is recorded as 27%. Further, the inhibition entry in the series on PBMC [2], with PBMC [18] and in the series on PBMC [19] was “Dose-dependent effect” throughout. The Activity result in [3] was “Non-toxic”; in [4] it was “Non-toxic”; in series [5] it was “Dose-dependent effect”; in series [6], “Non-toxic”; in the series with PBMC [7], 4033.7 pg/mL; in the series on PBMC [9], 528.5 pg/mL. The Activity in series [11] was 73%; in the series on Neutrophil [12], 73%; in the series on Neutrophil [13], “Dose-dependent effect”; with PBMC [16] it was 120.5 pg/mL. Moreover, the inhibition at 1 µg/mL in the series on PBMC [8] amounted to 88.1%. Moreover, in the series with PBMC [10], the IC50 stood at 6.2 µg/mL (≈ 15.6 µM). For the same molecule, the values for the inhibition at 0.5 µg/mL with PBMC [14] and in the series on PBMC [15] were 62.5% and 68.2%, respectively. In addition, in the series on PBMC [17], the inhibition at 12.5 µg/mL came out at 94.3%.
In the case of `COc1cc2oc3c4c(cc(O)c3c(=O)c2c2c1OC(C)(C)CC2)OC(C)(C)CC4` [STAUDTIIXANTHONE D], the “inhibition (INH)” value in the series with Neutrophil [1] is given as 27%. Moreover, the Activity result in [3] was “Non-toxic”; in series [20], 24%; in series [4], “Non-toxic”; in series [5] it was “Dose-dependent effect”; in [21], 59%; in series [6] it was “Non-toxic”. Besides, the Activity in series [22] was 70%; in the series with PBMC [7] it was 4033.7 pg/mL; in the series with PBMC [9] it was 528.5 pg/mL; in the series on Neutrophil [13], “Dose-dependent effect”; in the series with PBMC [16], 120.5 pg/mL. This molecule also had an IC50 in the series with PBMC [10] of 3.7 µg/mL (≈ 9.01 µM). For the same molecule, the inhibition at 6.125 µg/mL in the series with PBMC [23] worked out at 70.4%. In addition, the inhibition at 3.1 µg/mL with PBMC [24] was 44.9%.
`CC(C)=CCc1c2c(c(O)c3c(=O)c4cc(O)cc(O)c4oc13)C=CC(C)(C)O2` [STAUDTIIXANTHONE B]: the “inhibition (INH)” value in the series on Neutrophil [1] stood at 27%. The inhibition entry with PBMC [2], with PBMC [18] and in the series on PBMC [19] was “Dose-dependent effect” each time. Moreover, the Activity entry in series [3] is “Non-toxic”; in [4], “Non-toxic”; in [5], “Dose-dependent effect”; in series [6] it was “Non-toxic”; in the series on PBMC [7], 4033.7 pg/mL; with PBMC [9], 528.5 pg/mL. Further, the Activity entry is “Dose-dependent effect” with Neutrophil [13] and 120.5 pg/mL in the series on PBMC [16]. Also, half-maximal inhibition with PBMC [10] (IC50) was put at 6.4 µg/mL (≈ 16.2 µM). In the series on PBMC [17], the inhibition at 12.5 µg/mL turned out to be 97.1%.
Take `CC(C)=CCc1c2c(c3oc4c(O)cc(O)cc4c(=O)c3c1O)C=CC(C)(C)O2` [STAUDTIIXANTHONE C]: the “inhibition (INH)” value in the series with Neutrophil [1] worked out at 27%. The inhibition result in the series with PBMC [2], with PBMC [18] and in the series on PBMC [19] was “Dose-dependent effect” each time. In addition, the inhibition at 5 µg/mL in the series with Neutrophil [25] is 42.2%. The Activity entry was “Non-toxic” in series [3]; “Non-toxic” in series [4]; “Dose-dependent effect” in [5]; “Non-toxic” in series [6]; 4033.7 pg/mL in the series with PBMC [7]; 528.5 pg/mL in the series on PBMC [9]. The Activity result was “Dose-dependent effect” in the series on Neutrophil [13] and 120.5 pg/mL in the series with PBMC [16]. In the series on PBMC [10], the IC50 came to 12.7 µg/mL (≈ 32.2 µM). Also, in the series on Neutrophil [26], the inhibition at 25 µg/mL stood at 46%. Also, the inhibition at 2.5 µg/mL in the series with Neutrophil [27] turned out to be 36.4%.

For the origin of these results see ChEMBL document CHEMBL1153469, “Antimicrobial and immunomodulatory properties of prenylated xanthones from twigs of Garcinia staudtii” (Bioorg Med Chem, 2009).
